Activity calls are given as the source filed them. The rule behind the calls is not given here.
Key:
Rattus norvegicus [1] = assay: Antihypertensive activity against DOCA-salt induced hypertension in albino rat assessed as reduction in systolic blood pressure at 10 mg/kg, po after 900 mins by tail-cuff method; assay type: functional; conditions: Artery, 15 h
Procedure, shortened: (§1)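 Rats given DOCA 20 mg/kg s.c. twice weekly in olive oil for 4 weeks, with 1% w/v NaCl as drinking water, reaching systolic 160–180 mm Hg. Rats were trained in restrainer and tail-cuff sessions. Compounds in 0.5% CMC were dosed at 10 mg/kg by oral feeding needle, with vehicle and nifedipine groups. BP was read before dosing and after, with the tail warmed at 37 °C for 2–5 min. Each compound was run three times in one week and readings averaged.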

Rattus norvegicus [2] = assay: Antihypertensive activity against DOCA-salt induced hypertension in albino rat assessed as reduction in systolic blood pressure at 10 mg/kg, po after 360 mins by tail-cuff method; assay type: functional; conditions: Artery, 6 h; procedure, shortened: as §1
Rattus norvegicus [3] = assay: Antihypertensive activity against DOCA-salt induced hypertension in albino rat assessed as reduction in systolic blood pressure at 10 mg/kg, po after 30 mins by tail-cuff method; assay type: functional; conditions: Artery, 0.5 h; procedure, shortened: as §1
Rattus norvegicus [4] = assay: Antihypertensive activity against DOCA-salt induced hypertension in albino rat assessed as reduction in systolic blood pressure at 10 mg/kg, po after 300 mins by tail-cuff method; assay type: functional; conditions: Artery, 5 h; procedure, shortened: as §1
Rattus norvegicus [5] = assay: Antihypertensive activity against DOCA-salt induced hypertension in albino rat assessed as reduction in systolic blood pressure at 10 mg/kg, po after 600 mins by tail-cuff method; assay type: functional; conditions: Artery, 10 h; procedure, shortened: as §1
Rattus norvegicus [6] = assay: Antihypertensive activity against DOCA-salt induced hypertension in albino rat assessed as reduction in systolic blood pressure at 10 mg/kg, po up to 360 mins by tail-cuff method; assay type: functional, organism-based; parameters: dose 10 mg/kg; conditions: Artery; procedure, shortened: as §1
Rattus norvegicus [7] = assay: Antihypertensive activity against DOCA-salt induced hypertension in albino rat assessed as reduction in systolic blood pressure at 10 mg/kg, po after 720 mins by tail-cuff method; assay type: functional; conditions: Artery, 12 h; procedure, shortened: as §1
Rattus norvegicus [8] = assay: Antihypertensive activity against DOCA-salt induced hypertension in albino rat assessed as reduction in systolic blood pressure at 10 mg/kg, po after 180 mins by tail-cuff method; assay type: functional; conditions: Artery, 3 h; procedure, shortened: as §1
Rattus norvegicus [9] = assay: Antihypertensive activity against DOCA-salt induced hypertension in albino rat assessed as reduction in systolic blood pressure at 10 mg/kg, po after 60 mins by tail-cuff method; assay type: functional; conditions: Artery, 1 h; procedure, shortened: as §1
Rattus norvegicus [10] = assay: Antihypertensive activity against DOCA-salt induced hypertension in albino rat assessed as reduction in systolic blood pressure at 10 mg/kg, po after 15 mins by tail-cuff method; assay type: functional; conditions: Artery, 0.25 h; procedure, shortened: as §1
Rattus norvegicus [11] = assay: Antihypertensive activity against DOCA-salt induced hypertension in albino rat assessed as reduction in systolic blood pressure at 10 mg/kg, po after 120 mins by tail-cuff method; assay type: functional; conditions: Artery, 2 h; procedure, shortened: as §1
Rattus norvegicus [12] = assay: Antihypertensive activity against DOCA-salt induced hypertension in albino rat assessed as reduction in systolic blood pressure at 10 mg/kg, po after 240 mins by tail-cuff method; assay type: functional; conditions: Artery, 4 h; procedure, shortened: as §1

SMILES | inhibition in vivo at 10 mg/kg (Rattus norvegicus [1]) [%] | inhibition in vivo at 10 mg/kg (Rattus norvegicus [2]) [%] | inhibition in vivo at 10 mg/kg (Rattus norvegicus [3]) [%] | inhibition in vivo at 10 mg/kg (Rattus norvegicus [4]) [%] | inhibition in vivo at 10 mg/kg (Rattus norvegicus [5]) [%] | Activity (Rattus norvegicus [6]) | inhibition in vivo at 10 mg/kg (Rattus norvegicus [7]) [%] | inhibition in vivo at 10 mg/kg (Rattus norvegicus [8]) [%] | inhibition in vivo at 10 mg/kg (Rattus norvegicus [9]) [%] | inhibition in vivo at 10 mg/kg (Rattus norvegicus [10]) [%] | inhibition in vivo at 10 mg/kg (Rattus norvegicus [11]) [%] | inhibition in vivo at 10 mg/kg (Rattus norvegicus [12]) [%]
CC1=C(C(=O)Nc2ccc([N+](=O)[O-])cc2)C(c2ccc(Br)cc2)N=C(SCc2ccccc2)N1 (stereo not drawn) | 19.5 | 37.6 | 3.6 | 29.7 | 27.2 | Active | 21.1 | 19.6 | 8.2 | 2.1 | 13.4 | 27.7
COc1ccc(C2N=C(SCc3ccc(Cl)cc3)NC(C)=C2C(=O)Nc2ccc(Br)cc2)cc1 (stereo not drawn) | 20 | 39.2 | 7.2 | 37.9 | 30.3 | Active | 23.7 | 22.7 | 12.3 | 3.1 | 16.5 | 29.2
CC1=C(C(=O)Nc2ccc([N+](=O)[O-])cc2)C(c2cccc([N+](=O)[O-])c2)N=C(SCc2cccc(Cl)c2)N1 (stereo not drawn) | 10.8 | 21.6 | 4.1 | 21 | 19 | Active | 12.9 | 14.9 | 8.2 | 2.6 | 12.4 | 17.9
COc1ccc(C2N=C(SCc3ccccc3Cl)NC(C)=C2C(=O)Nc2ccc(Br)cc2)cc1 (stereo not drawn) | 7.2 | 20.6 | 4.6 | 17.9 | 13.3 | Active | 10.8 | 11.3 | 6.7 | 3.1 | 8.2 | 15.4
CC1=C(C(=O)Nc2ccc(F)cc2)C(c2ccc([N+](=O)[O-])cc2)N=C(SCc2ccc(Cl)cc2)N1 (stereo not drawn) | 16.9 | 39.7 | 6.7 | 37.9 | 28.2 | Active | 22.2 | 23.2 | 11.8 | 3.6 | 16 | 33.3
CC1=C(C(=O)Nc2ccc(Br)cc2)C(c2ccc(Cl)cc2Cl)N=C(SCc2ccc(Cl)cc2)N1 (stereo not drawn) | 22.1 | 39.7 | 6.7 | 38.5 | 30.3 | Active | 25.8 | 23.2 | 11.8 | 4.1 | 17.5 | 32.3
CC1=C(C(=O)Nc2ccc([N+](=O)[O-])cc2)C(c2cccc([N+](=O)[O-])c2)N=C(SCc2ccc(Cl)cc2)N1 (stereo not drawn) | 12.3 | 33 | 3.1 | 24.1 | 26.2 | Active | 15.5 | 14.9 | 6.7 | 2.1 | 12.4 | 20
CC1=C(C(=O)Nc2ccc([N+](=O)[O-])cc2)C(c2ccc(Br)cc2)N=C(SCc2cccc(Cl)c2)N1 (stereo not drawn) | 2.6 | 7.2 | 2.6 | 9.2 | 5.1 | Active | 2.6 | 9.3 | 4.1 | 2.1 | 6.7 | 11.8
CC1=C(C(=O)Nc2ccc([N+](=O)[O-])cc2)C(c2ccc(Br)cc2)N=C(SCc2ccccc2Cl)N1 (stereo not drawn) | 4.1 | 13.9 | 3.6 | 16.9 | 9.7 | Active | 6.7 | 11.3 | 6.7 | 1.5 | 7.7 | 15.4
COc1ccc(C2N=C(SCc3ccc(F)cc3)NC(C)=C2C(=O)Nc2ccc(F)cc2)cc1OC (stereo not drawn) | 15.4 | 37.1 | 6.7 | 37.9 | 21 | Active | 17 | 22.2 | 11.8 | 3.6 | 15.5 | 28.7
COc1ccc(C2N=C(SCc3cccc(Cl)c3)NC(C)=C2C(=O)Nc2ccc(F)cc2)cc1OC (stereo not drawn) | 13.3 | 20.1 | 5.2 | 16.4 | 17.4 | Active | 15.5 | 13.4 | 8.2 | 2.1 | 10.8 | 14.9
CC1=C(C(=O)Nc2ccc([N+](=O)[O-])cc2)C(c2cccc([N+](=O)[O-])c2)N=C(SCc2ccccc2Cl)N1 (stereo not drawn) | 7.2 | 17.5 | 3.6 | 15.9 | 13.3 | Active | 11.3 | 9.3 | 6.7 | 2.1 | 7.7 | 12.8
COc1ccc(C2N=C(SCc3ccccc3)NC(C)=C2C(=O)Nc2ccc(F)cc2)cc1OC (stereo not drawn) | 1 | 3.6 | 3.6 | 7.2 | 3.1 | Active | 1.5 | 12.9 | 6.2 | 1.5 | 8.8 | 11.8
CC1=C(C(=O)Nc2ccc(F)cc2)C(c2ccc([N+](=O)[O-])cc2)N=C(SCc2cccc(Cl)c2)N1 (stereo not drawn) | 10.8 | 21.1 | 4.1 | 18.5 | 16.4 | Active | 12.9 | 11.9 | 7.2 | 2.1 | 9.8 | 15.9

Reference: ChEMBL document CHEMBL1275301, “Antihypertensive activity of newer 1,4-dihydro-5-pyrimidine carboxamides: synthesis and pharmacological evaluation” (2010)
